Activity calls are given as the source filed them. The calls are words filed in the database; no cut-off is given here.
Key:
Staphylococcus aureus [1] = assay: Microbicidal activity against Staphylococcus aureus 502a in presence of 0.8 mM Magnesium ions; assay type: functional, organism-based
Escherichia coli [2] = assay: Microbicidal activity against Escherichia coli ML35 in presence of 0.8 mM Magnesium ions; assay type: functional, organism-based
Outline: (§1)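 Log-phase E. coli ML35 or C. albicans was incubated with increasing peptide concentrations in 10 mM PIPES, pH 7.4. The buffer contained 1.2 mM CaCl2 and 0.8 mM MgCl2, or no added divalent salts. Incubation was 2 h at 37°C, and survivors were counted as colonies.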

Escherichia coli [3] = assay: Microbicidal activity against Escherichia coli ML35 in presence of 1.2 mM Calcium ions; assay type: functional, organism-based; outline: as §1
Candida albicans [4] = assay: Microbicidal activity against Candida albicans 16820; assay type: functional
Outline: (§2)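 Log-phase organisms (1–2 × 10^6 CFU/ml) were exposed to serially diluted peptide (0.05–10.0 μg/ml final) in 10 mM PIPES, pH 7.4, with 5 mM glucose for 2 h at 37°C. Aliquots were serially diluted 1:10 to 1:10^6 in Trypticase soy or Sabouraud broth and grown 24–48 h at 37°C. MMC was the lowest concentration giving 99.9% viability loss in at least two experiments.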

Escherichia coli [5] = assay: Microbicidal activity against Escherichia coli ML35 at <=8 ug/ml in presence of 10% heat-inactivated human serum; assay type: functional, organism-based
Outline: (§3)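 Human serum was heat-inactivated at 55°C for 30 min and clarified by centrifugation. E. coli was then exposed to a dose series of peptide in 10 mM PIPES, pH 7.4, with 10% of this serum. Killing was counted as colonies and expressed relative to incubations without serum.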

Staphylococcus aureus [6] = assay: Microbicidal activity against Staphylococcus aureus 502a using 10 mM sodium phosphate buffer in presence of 154 mM NaCl; assay type: functional, organism-based
Outline: (§4)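 Log-phase S. aureus was exposed to increasing peptide concentrations for 2 h at 37°C. Buffer was 10 mM PIPES, Tris-HCl or sodium phosphate, pH 7.4, with or without 154 mM NaCl. Killing was read by colony counting.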

[7] = target: Beta-galactosidase (Escherichia coli) (UniProt Q8VNN2); assay: Inhibition of Escherichia coli ML35 Beta-galactosidase assessed as hydrolysis of o-nitrophenyl-beta-d-galactopyranoside at 2 ug/ml
Staphylococcus aureus [8] = assay: Microbicidal activity against Staphylococcus aureus 502a; assay type: functional; outline: as §2
Staphylococcus aureus [9] = assay: Microbicidal activity against Staphylococcus aureus 502a at 5 ug/ml in presence of <= 80 mM NaCl; assay type: functional, organism-based
Outline: (§5)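 S. aureus in log phase was incubated with 5 μg/ml peptide in 10 mM PIPES, pH 7.4, containing increasing NaCl for 2 h at 37°C. Killing was determined by colony counting and expressed as a percentage of killing in buffer alone.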

[10] = Toxicity in human Erythrocyte assessed as hemolysis at 100 ug/ml in presence of 10% serum; assay type: cell-based
Outline: (§6)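 Erythrocytes from EDTA-anticoagulated human donor blood were washed in PBS or PiBS containing 4 mM EDTA, then resuspended without EDTA at 2% (vol/vol). Cells were incubated with peptide (0.3–100 μg/ml final) for 1 h at 37°C, with or without 10% autologous serum. Supernatant A405 was expressed relative to 1% Nonidet P-40 lysis.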

Staphylococcus aureus [11] = assay: Microbicidal activity against Staphylococcus aureus 502a using 10 mM PIPES buffer in presence of 154 mM NaCl; assay type: functional, organism-based; outline: as §4
Candida albicans [12] = assay: Microbicidal activity against Candida albicans 16820 in presence of 1.2 mM Calcium ions; assay type: functional, organism-based; outline: as §1
Candida albicans [13] = assay: Microbicidal activity against Candida albicans 16820 using PIPES buffer in presence of NaCl; assay type: functional, organism-based
Outline: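 Log-phase C. albicans was incubated with peptide in 10 mM PIPES, pH 7.4, supplemented with NaCl, for 2 h at 37°C. Survivors were plated on Sabouraud dextrose agar and counted after 18–24 h at 37°C.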

[14] = Selectivity index, ratio of MMC for Staphylococcus aureus 502a to hemolytic activity for human erythrocytes
Escherichia coli [15] = assay: Microbicidal activity against Escherichia coli ML35 at 16 ug/ml in presence of 10% heat-inactivated human serum; assay type: functional, organism-based; outline: as §3
Escherichia coli [16] = assay: Microbicidal activity against Escherichia coli ML35; assay type: functional; outline: as §2
Escherichia coli [17] = assay: Microbicidal activity against Escherichia coli ML35 assessed as induction of cytoplasmic membrane permeabilization at 1 ug/ml; assay type: functional, organism-based
Outline: (§7)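 Log-phase E. coli ML35 (1–2 × 10^6 CFU/ml) was incubated with peptide (0–8 μg/ml final) in 10 mM PIPES, pH 7.4, containing 3 mM ONPG. ONPG hydrolysis was followed at 405 nm for 60 min. The rate was taken as the highest kinetic slope and corrected for peptide inhibition of β-galactosidase measured cell-free.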

Staphylococcus aureus [18] = assay: Microbicidal activity against Staphylococcus aureus 502a at 0.5 to 2 ug/ml in presence of 10% human serum; assay type: functional, organism-based
Outline: (§8)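 S. aureus was incubated with a dose series of peptide in 10 mM PIPES, pH 7.4, containing 10% normal human serum. Bacterial killing was determined by colony counting and expressed as a percentage of killing in incubations lacking serum.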

Staphylococcus aureus [19] = assay: Microbicidal activity against Staphylococcus aureus 502a at >= 2 ug/ml in presence of 10% human serum; assay type: functional, organism-based; outline: as §8
Candida albicans [20] = assay: Microbicidal activity against Candida albicans 16820 in presence of 0.8 mM Magnesium ions; assay type: functional, organism-based; outline: as §1
Staphylococcus aureus [21] = assay: Microbicidal activity against Staphylococcus aureus 502a at 5 ug/ml in presence of 160 mM NaCl; assay type: functional, organism-based; outline: as §5
Candida albicans [22] = assay: Microbicidal activity against Candida albicans 16820 assessed as log reduction in microbial count at 10 ug/ml using PIPES buffer
Staphylococcus aureus [23] = assay: Microbicidal activity against Staphylococcus aureus 502a in presence of 1.2 mM Calcium ions; assay type: functional, organism-based
[24] = Toxicity in human Erythrocyte assessed as concentration required to achieve 3% hemolysis; assay type: cell-based
[25] = Toxicity in human Erythrocyte assessed as hemolysis at 100 ug/ml; assay type: cell-based; outline: as §6
[26] = target: Beta-galactosidase (Escherichia coli) (UniProt Q8VNN2); assay: Inhibition of Escherichia coli ML35 beta-galactosidase assessed as inhibition of o-nitrophenyl-beta-d-galactopyranoside hydrolysis at 1 ug/ml after 60 mins; outline: as §7
Hs68 [27] = assay: Cytotoxicity against human HS68 cells at <=100 ug/ml by MTT assay in presence of 0.4% FBS; assay type: cell-based
Outline: (§9)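 HS68 fibroblasts were grown in DMEM with 10% FBS and penicillin/streptomycin at 37°C and 5% CO2. Cells were seeded at 5 × 10^3 per well for 18 h. Medium was then switched to antibiotic-free DMEM with 0.4% or 10% FBS, as each line states, and peptide was added at 0–100 μg/ml for 1 h at 37°C. Wells were refed with growth medium and read by MTT in triplicate against no-peptide wells.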

Hs68 [28] = assay: Cytotoxicity against human HS68 cells at <=100 ug/ml by MTT assay in presence of 10% FBS; assay type: cell-based; outline: as §9

Chain of Beta-galactosidase (Escherichia coli) (Q8VNN2 whole entry, looked up): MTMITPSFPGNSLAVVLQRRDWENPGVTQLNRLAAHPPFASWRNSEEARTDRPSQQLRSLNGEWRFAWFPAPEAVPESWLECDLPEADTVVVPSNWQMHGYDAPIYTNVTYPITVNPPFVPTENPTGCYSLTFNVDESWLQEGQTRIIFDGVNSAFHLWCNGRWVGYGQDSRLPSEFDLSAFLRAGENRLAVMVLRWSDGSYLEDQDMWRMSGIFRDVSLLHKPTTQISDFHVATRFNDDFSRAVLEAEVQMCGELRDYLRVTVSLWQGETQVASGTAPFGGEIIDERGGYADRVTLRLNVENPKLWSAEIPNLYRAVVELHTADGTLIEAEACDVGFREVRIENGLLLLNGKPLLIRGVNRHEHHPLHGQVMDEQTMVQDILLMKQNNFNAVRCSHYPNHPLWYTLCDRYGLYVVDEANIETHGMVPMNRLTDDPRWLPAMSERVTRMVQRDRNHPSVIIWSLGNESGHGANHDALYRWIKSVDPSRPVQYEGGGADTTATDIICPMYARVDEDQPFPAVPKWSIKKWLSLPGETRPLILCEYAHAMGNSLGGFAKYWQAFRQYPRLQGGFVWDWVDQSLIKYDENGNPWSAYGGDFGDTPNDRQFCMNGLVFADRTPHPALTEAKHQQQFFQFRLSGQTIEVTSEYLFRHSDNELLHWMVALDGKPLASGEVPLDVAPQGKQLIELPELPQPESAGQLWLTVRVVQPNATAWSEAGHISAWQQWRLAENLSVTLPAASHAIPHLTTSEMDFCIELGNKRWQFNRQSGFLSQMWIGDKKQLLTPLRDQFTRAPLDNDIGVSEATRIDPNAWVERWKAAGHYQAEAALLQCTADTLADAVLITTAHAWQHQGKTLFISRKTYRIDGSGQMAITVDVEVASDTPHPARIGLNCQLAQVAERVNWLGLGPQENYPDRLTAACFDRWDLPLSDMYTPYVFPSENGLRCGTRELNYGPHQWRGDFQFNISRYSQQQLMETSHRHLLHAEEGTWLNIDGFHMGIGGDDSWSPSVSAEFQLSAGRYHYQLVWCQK

CC[C@H](C)[C@@H]1NC(=O)C2CSSCC(NC(=O)[C@H](CCCNC(=N)N)NC(=O)[C@@H]3CSSC[C@H](NC1=O)C(=O)N[C@@H]([C@@H](C)O)C(=O)N[C@@H](CCCNC(=N)N)C(=O)NCC(=O)N[C@@H](Cc1ccccc1)C(=O)N3)C(=O)N[C@@H]([C@@H](C)CC)C(=O)N[C@H]1CSSC[C@H](NC(=O)[C@H](Cc3ccccc3)NC(=O)CNC(=O)[C@H](CCCNC(=N)N)NC(=O)[C@H]([C@@H](C)O)NC1=O)C(=O)N[C@@H](CCCNC(=N)N)C(=O)N2 (single isomer, unassigned)
Activity (Staphylococcus aureus [1]): Active
Activity (Escherichia coli [2]): Active
Activity (Escherichia coli [3]): Active
MMC (Candida albicans [4]): 3 µg/mL
Activity (Escherichia coli [5]): inactive
Activity (Staphylococcus aureus [6]): inactive
inhibition [7]: 78%
MMC (Staphylococcus aureus [8]): 1.5 µg/mL
Activity (Staphylococcus aureus [9]): Active
Activity [10]: Non-toxic
Activity (Staphylococcus aureus [11]): inactive
Activity (Candida albicans [12]): inactive
Activity (Candida albicans [13]): inactive
Selectivity Index [14]: 14
Activity (Escherichia coli [15]): Active
MMC (Escherichia coli [16]): 2.3 µg/mL
Activity (Escherichia coli [17]): inactive
Activity (Staphylococcus aureus [18]): inactive
Activity (Staphylococcus aureus [19]): Active
Activity (Candida albicans [20]): inactive
Activity (Staphylococcus aureus [21]): inactive
FC (Candida albicans [22]): >3
Activity (Staphylococcus aureus [23]): Active
Activity [24]: 21 µg/mL
Activity [25]: Non-toxic
inhibition [26]: Active

CC[C@H](C)[C@@H]1NC(=O)[C@@H]2CSSC[C@H](NC(=O)[C@H](CCCNC(=N)N)NC(=O)[C@@H]3CSSC[C@H](NC1=O)C(=O)N[C@@H]([C@@H](C)O)C(=O)N[C@@H](CCCNC(=N)N)C(=O)NCC(=O)N[C@@H](Cc1ccccc1)C(=O)N3)C(=O)N[C@@H](CC(C)C)C(=O)N[C@H]1CSSC[C@H](NC(=O)[C@H](C(C)C)NC(=O)CNC(=O)[C@H](CCCNC(=N)N)NC(=O)[C@H](CCCNC(=N)N)NC1=O)C(=O)N[C@@H](CCCNC(=N)N)C(=O)N2 [listing 1 of 2 here]
Activity (Hs68 [27]): Non-toxic
Activity [10]: Non-toxic
Activity (Hs68 [28]): Non-toxic
Activity [24]: 5.5 µg/mL

CC[C@H](C)[C@@H]1NC(=O)[C@@H]2CSSC[C@H](NC(=O)[C@H](CCCNC(=N)N)NC(=O)[C@@H]3CSSC[C@H](NC1=O)C(=O)N[C@@H]([C@@H](C)O)C(=O)N[C@@H](CCCNC(=N)N)C(=O)NCC(=O)N[C@@H](Cc1ccccc1)C(=O)N3)C(=O)N[C@@H](CC(C)C)C(=O)N[C@H]1CSSC[C@H](NC(=O)[C@H](C(C)C)NC(=O)CNC(=O)[C@H](CCCNC(=N)N)NC(=O)[C@H](CCCNC(=N)N)NC1=O)C(=O)N[C@@H](CCCNC(=N)N)C(=O)N2 [listing 2 of 2 here]
MMC (Candida albicans [4]): 1 µg/mL
MMC (Staphylococcus aureus [8]): 1 µg/mL
Selectivity Index [14]: 5.5
MMC (Escherichia coli [16]): 2 µg/mL
FC (Candida albicans [22]): >3

Source: ChEMBL document CHEMBL1255250, “Microbicidal properties and cytocidal selectivity of rhesus macaque theta defensins” (Antimicrob Agents Chemother, 2008)
